Data published in ChEMBL document CHEMBL3745695, “Novel Hits in the Correction of ΔF508-Cystic Fibrosis Transmembrane Conductance Regulator (CFTR) Protein: Synthesis, Pharmacological, and ADME Evaluation of Tetrahydropyrido[4,3-d]pyrimidines for the Potential Treatment of Cystic Fibrosis” (J Med Chem, 2015).
≈ marks a conversion by molar mass, not a printed value.

Legend:
[1] = Solubility of the compound in 50 mM ammonium acetate buffer at 250 uM at pH 7.4 after 24 hrs by UPLC/UV/TOF-MS analysis; format: physicochemical; details: for solubility at 24 h, 250 µM: 50 mM ammonium acetate buffer, pH 7.4
Procedure, shortened: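 From 10 mM DMSO stock, 250 μM in 50 mM ammonium acetate pH 7.4 (2.5% DMSO final). Shaken 24 h at room temperature, filtered, diluted 1:2. UPLC/UV (254 nm) quantified against a 250 μM standard in acetonitrile/buffer.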

CYP3A4 = CYP3A4 (Homo sapiens, UniProt P08684); assay: Metabolic stability assessed as recombinant human CYP3A4-mediated drug degradation by measuring compound remaining incubated for 1 hr by MS analysis; format: ADME; details: read-out: Stability
CYP3A4, sequence (P08684 whole entry): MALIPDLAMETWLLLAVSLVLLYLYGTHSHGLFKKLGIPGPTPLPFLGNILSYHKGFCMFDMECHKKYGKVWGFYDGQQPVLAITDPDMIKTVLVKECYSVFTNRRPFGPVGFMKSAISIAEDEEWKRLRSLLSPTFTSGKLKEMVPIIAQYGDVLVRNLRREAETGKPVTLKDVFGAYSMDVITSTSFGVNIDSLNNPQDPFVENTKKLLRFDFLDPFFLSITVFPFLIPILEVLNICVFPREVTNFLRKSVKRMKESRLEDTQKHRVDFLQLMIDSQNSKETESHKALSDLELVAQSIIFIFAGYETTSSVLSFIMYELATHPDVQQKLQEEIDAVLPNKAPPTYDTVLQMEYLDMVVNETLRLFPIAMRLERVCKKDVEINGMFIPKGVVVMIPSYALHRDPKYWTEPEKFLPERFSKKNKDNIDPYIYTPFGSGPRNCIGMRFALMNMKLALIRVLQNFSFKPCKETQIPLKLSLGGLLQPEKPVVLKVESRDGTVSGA
Procedure, shortened: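 Recombinant hCYP3A4 at 20 pmol/mL, compound at 1 μM final with 0.25% organic solvent. 1 h at 37 °C with or without NADPH regenerating system, acetonitrile stop. Reported as % remaining by MS, NADPH sample versus the no-NADPH control.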

[2] = tested on: Cystic fibrosis transmembrane conductance regulator (Homo sapiens), P13569 [F508del]; assay: Corrector activity at human CFTR F508 deletion mutant expressed in FRT cells at 10 uM incubated for 25 mins with forskolin by YFP-based fluorescence analysis relative to control; format: cell-based
Cystic fibrosis transmembrane conductance regulator (Homo sapiens), P13569 [F508del], sequence (P13569 as listed by the source): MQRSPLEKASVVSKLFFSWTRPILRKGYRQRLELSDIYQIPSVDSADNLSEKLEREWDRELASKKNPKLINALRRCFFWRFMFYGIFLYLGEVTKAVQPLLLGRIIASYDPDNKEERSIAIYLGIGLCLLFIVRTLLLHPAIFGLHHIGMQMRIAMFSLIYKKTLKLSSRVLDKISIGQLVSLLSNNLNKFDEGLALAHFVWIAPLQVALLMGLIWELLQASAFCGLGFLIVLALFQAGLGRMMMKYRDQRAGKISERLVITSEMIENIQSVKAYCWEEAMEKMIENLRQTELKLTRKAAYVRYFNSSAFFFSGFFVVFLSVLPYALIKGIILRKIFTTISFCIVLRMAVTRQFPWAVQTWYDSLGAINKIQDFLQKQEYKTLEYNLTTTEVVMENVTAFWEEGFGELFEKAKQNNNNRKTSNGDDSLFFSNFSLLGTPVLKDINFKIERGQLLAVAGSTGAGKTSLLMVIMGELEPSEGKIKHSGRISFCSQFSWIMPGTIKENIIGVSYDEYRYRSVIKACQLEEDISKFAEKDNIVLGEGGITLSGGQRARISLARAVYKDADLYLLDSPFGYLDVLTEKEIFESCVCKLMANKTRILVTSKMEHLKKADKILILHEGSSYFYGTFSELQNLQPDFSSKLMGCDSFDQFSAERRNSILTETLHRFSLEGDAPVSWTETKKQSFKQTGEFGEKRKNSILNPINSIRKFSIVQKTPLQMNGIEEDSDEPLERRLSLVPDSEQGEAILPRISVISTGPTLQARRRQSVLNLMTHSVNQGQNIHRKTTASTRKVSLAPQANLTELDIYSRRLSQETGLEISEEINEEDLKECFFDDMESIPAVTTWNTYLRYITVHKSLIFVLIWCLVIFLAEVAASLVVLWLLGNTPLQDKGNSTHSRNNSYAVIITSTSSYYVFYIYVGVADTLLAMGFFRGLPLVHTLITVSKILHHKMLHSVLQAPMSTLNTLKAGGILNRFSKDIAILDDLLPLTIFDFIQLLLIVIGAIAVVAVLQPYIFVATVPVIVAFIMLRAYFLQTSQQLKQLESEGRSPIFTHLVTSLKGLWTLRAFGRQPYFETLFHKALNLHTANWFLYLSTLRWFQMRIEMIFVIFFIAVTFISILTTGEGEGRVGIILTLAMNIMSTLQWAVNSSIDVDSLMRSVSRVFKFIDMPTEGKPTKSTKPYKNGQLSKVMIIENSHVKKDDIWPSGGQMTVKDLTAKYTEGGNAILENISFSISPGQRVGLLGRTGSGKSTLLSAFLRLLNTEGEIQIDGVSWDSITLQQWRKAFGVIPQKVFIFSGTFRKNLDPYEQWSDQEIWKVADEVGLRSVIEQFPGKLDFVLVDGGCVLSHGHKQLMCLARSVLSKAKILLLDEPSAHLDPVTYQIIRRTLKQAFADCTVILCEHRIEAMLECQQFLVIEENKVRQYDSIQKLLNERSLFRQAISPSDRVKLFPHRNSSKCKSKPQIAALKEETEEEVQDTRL

[3] = tested on: Cystic fibrosis transmembrane conductance regulator (Homo sapiens), P13569 [F508del]; assay: (§1) Corrector activity at human CFTR F508 deletion mutant expressed in FRT cells incubated for 25 mins with forskolin by YFP-based fluorescence analysis relative to control; format: cell-based
Procedure, shortened: (§2)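 FRT cells co-expressing ΔF508-CFTR and YFP-H148Q/I152L, grown 18–24 h at 37 °C, then 18–24 h at 37 °C with test compound. Then 25 min in PBS with forskolin (20 μM) plus genistein (50 μM). Iodide injected (final 100 mM) with a 14-s read. Exponential fit of the final 11 s gave dF/dt. EC50/Emax from dose–response, normalized to DMSO (0%) and positive control (100%). Mean of 2–3 experiments.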

[4] = target: Cystic fibrosis transmembrane conductance regulator (Homo sapiens, UniProt P13569, F508DEL); assay: as §1; format: cell-based; procedure, shortened: as §2
Cystic fibrosis transmembrane conductance regulator, sequence (P13569 as listed by the source): as above

[5] = target: Cystic fibrosis transmembrane conductance regulator (Homo sapiens) (UniProt P13569); assay: Activity at human wild type CFTR expressed in FRT cells at 10 uM incubated for 25 mins with forskolin by YFP-based fluorescence analysis; format: cell-based
Cystic fibrosis transmembrane conductance regulator (Homo sapiens), sequence (P13569 whole entry, looked up): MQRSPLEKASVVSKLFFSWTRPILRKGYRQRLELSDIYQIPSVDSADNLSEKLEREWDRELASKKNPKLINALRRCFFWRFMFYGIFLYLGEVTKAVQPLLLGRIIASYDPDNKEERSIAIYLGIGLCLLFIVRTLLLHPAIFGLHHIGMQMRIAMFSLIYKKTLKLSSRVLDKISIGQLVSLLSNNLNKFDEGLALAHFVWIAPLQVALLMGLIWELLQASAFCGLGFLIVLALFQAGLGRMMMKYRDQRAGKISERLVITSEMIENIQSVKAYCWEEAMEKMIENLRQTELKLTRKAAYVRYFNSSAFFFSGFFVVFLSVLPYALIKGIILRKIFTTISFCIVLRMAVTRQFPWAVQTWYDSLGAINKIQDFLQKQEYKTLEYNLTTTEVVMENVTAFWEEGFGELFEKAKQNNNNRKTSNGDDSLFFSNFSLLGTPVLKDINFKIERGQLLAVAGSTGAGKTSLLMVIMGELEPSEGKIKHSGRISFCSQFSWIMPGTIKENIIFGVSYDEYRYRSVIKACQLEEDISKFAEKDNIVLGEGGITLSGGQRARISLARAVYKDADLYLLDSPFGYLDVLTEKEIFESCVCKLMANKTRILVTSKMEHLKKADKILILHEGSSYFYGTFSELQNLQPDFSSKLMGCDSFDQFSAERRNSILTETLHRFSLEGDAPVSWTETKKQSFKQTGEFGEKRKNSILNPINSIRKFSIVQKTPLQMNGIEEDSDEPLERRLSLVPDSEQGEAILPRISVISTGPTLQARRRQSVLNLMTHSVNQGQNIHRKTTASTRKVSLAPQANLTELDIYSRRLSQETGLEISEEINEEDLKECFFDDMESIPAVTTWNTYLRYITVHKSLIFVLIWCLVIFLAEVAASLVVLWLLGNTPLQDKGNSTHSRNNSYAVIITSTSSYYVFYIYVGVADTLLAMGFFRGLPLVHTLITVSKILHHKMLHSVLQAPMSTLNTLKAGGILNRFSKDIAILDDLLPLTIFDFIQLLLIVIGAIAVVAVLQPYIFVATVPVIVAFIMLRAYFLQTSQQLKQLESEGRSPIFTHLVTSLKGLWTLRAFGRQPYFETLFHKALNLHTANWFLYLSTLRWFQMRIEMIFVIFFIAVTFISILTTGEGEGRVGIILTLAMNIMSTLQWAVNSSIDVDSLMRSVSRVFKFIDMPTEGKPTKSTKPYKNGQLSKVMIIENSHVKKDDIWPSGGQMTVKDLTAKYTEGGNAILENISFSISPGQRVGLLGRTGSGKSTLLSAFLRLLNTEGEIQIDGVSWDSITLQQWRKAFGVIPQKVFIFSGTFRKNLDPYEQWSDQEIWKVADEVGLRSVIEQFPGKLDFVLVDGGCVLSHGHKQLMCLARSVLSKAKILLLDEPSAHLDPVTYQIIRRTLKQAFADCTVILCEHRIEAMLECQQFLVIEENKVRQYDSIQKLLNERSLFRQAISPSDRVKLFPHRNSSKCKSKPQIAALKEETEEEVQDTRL
Procedure, shortened: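 FRT cells stably co-expressing human CFTR and halide-sensing YFP-H148Q/I152L, plated 50,000 cells/well. At assay, PBS wash, then 25 min in PBS with forskolin (20 μM). Iodide solution injected (final I⁻ 100 mM) during a 14-s fluorescence reading (ex 500, em 535 nm). The final 11 s were fitted exponentially to give initial slope dF/dt. Test compounds at 10 μM, normalized to DMSO (100%). Mean of 2 or 3 independent experiments.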

[6] = Permeability of compound at 10 uM after 4 hrs by PAMPA; format: ADME
Procedure, shortened: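 PAMPA with porcine brain lipid (2% w/v in dodecane). Compound 10 μM in HBSS/Hepes pH 7.4 in the donor well, 4 h at 37 °C and 80% humidity, warfarin membrane-integrity control. Donor and acceptor concentrations by UPLC-MS-TOF; effective permeability Pe calculated.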

[7] = tested on: Cystic fibrosis transmembrane conductance regulator (Homo sapiens), P13569 [F508del]; assay: Corrector activity at human CFTR F508 deletion mutant expressed in human A549 cells incubated for 25 mins by YFP-based fluorescence analysis; format: cell-based
Procedure, shortened: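 A549 cells stably co-expressing ΔF508-CFTR and YFP-H148Q/I152L, cultured in DMEM/F-12. Corrector treatment 18–24 h at 37 °C, then 25 min forskolin (20 μM) plus genistein (50 μM). Iodide injected (final 100 mM). Initial slope dF/dt taken from an exponential fit of the final 11 s. EC50/Emax from dose–response. Mean of 2–3 independent experiments.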

[8] = tested on: Cystic fibrosis transmembrane conductance regulator (Homo sapiens), P13569 [F508del]; assay: Corrector activity at human CFTR F508 deletion mutant expressed in FRT cells at 15 uM incubated for 25 mins with forskolin by YFP-based fluorescence analysis relative to control; format: cell-based
[9] = Apparent permeability from apical to basolateral side in MDCK cells at 10 uM incubated for 2 hrs by LC-MS analysis; format: ADME, cell-based, Canis lupus familiaris; details: dog
Procedure, shortened: (§3)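 MDCK monolayers on inserts seeded 5 days earlier, TEER >70 Ohm×cm². Compound 10 μM in HBSS-Hepes added to the donor side, in duplicate, each direction. 2 h at 37 °C with agitation, sampled at 0 and 120 min, LC-MS. Integrity checked with Lucifer Yellow. Papp calculated for each direction; efflux ratio is B→A over A→B.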

[10] = Efflux ratio of permeability from basolateral to apical over apical to basolateral side of MDCK cells at 10 uM incubated for 2 hrs by LC-MS analysis; format: ADME, cell-based, Canis lupus familiaris; details: dog; procedure, shortened: as §3
[11] = Stability in rat plasma assessed as compound remaining after 3 hrs by LC-MS/MS analysis; format: ADME, cell-free; details: read-out: Stability
Procedure, shortened: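 Compound at 10 μM in 100% fresh rat plasma at 37 °C, sampled to 3 h. Quenched with 3 volumes cold acetonitrile, centrifuged 3000 g for 15 min, supernatant diluted 1:10 in water, LC-MS/MS. Reported as % remaining.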

| solubility ([1]; buffer, pH 7.4, 24 h, 250 µM) | remaining at 1 h (CYP3A4) | Emax [2] | Emax [3] | EC50 [4] | Emax [5] | solubility at 24 h, 250 µM [1] | permeability [6] | Emax [7] | Emax [8] | Papp A→B at 2 h, 10 µM [9] | efflux ratio at 2 h, 10 µM [10] | remaining at 3 h [11] | Compound |
| --- | --- | --- | --- | --- | --- | --- | --- | --- | --- | --- | --- | --- | --- |
| 1 µM (≈ 0.457 µg/mL) | 55% | 100% | 114% | 1100 nM | 115% |  |  |  |  |  |  |  | COc1ccc(Cl)cc1Nc1nc(-c2sc(NC(=O)c3ccccc3)nc2C)cs1 |
|  | 71% |  | 56.6% | 1400 nM | 103% | 250 µM (≈ 107 µg/mL) | permeable | 34.4% | 74.6% | 0.4 ×10⁻⁶ cm/s | 52.3 | 85% | NC(=O)C1CCN(c2nc(-c3ccccn3)nc3c2CN(Cc2ccccc2)CC3)CC1 |
|  | 13% | 41.4% | 92.9% | 2200 nM |  | 1 µM (≈ 0.511 µg/mL) |  |  |  |  |  |  | COc1ccc(S(=O)(=O)N2CCN(C(C)c3nc(OC4CCCCC4)c4ccccc4n3)CC2)cc1 (configuration not stated) |
